The target of experiment [1] is Aldo-keto reductase family 1 member B1 (Rattus norvegicus, UniProt P07943). The experiment in a line: Inhibitory concentration to aldose reductase (ALR-2) obtained from rat lens.
For experiment [2], the species on record is Rattus norvegicus. Briefly: Effect of the treatment on day 19 with ophthalmic solution (3%)on development of nuclear cataract in severely galactosemic rats. The class given is functional. The essentials: (§1)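 Sprague Dawley albino rats (45-55 g), 15 per group of equal average body weight, fed 50% D-galactose diet with ad libitum food and water. Eyedrops given four times daily in the precorneal region, starting 1 day before the switch to galactose chow. Vehicle controls were run on galactose and on normal diet. Lenses were checked by slit-lamp after 1% atropine mydriasis, and animals with nuclear cataract (central white opacity) were counted.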

The species entered for experiment [3] is Rattus norvegicus. The experiment in a line: Effect of the treatment on day 18 with ophthalmic solution (3%)on development of nuclear cataract in severely galactosemic rats. It is filed as functional. The essentials:
as §1

The species named for experiment [4] is Rattus norvegicus. Briefly: Effect of the treatment on day 15 with ophthalmic solution (3%)on development of nuclear cataract in severely galactosemic rats. The class given is functional. In short, it runs like this:
as §1

Experiment [5] is filed under the species Rattus norvegicus. The experiment in a line: Effect of the treatment on day 17 with ophthalmic solution (3%)on development of nuclear cataract in severely galactosemic rats. The class given is functional. In short, it runs like this: as §1
For experiment [6], the species on record is Rattus norvegicus. Briefly: Effect of the treatment on day 13 with ophthalmic solution (3%)on development of nuclear cataract in severely galactosemic rats. It is filed as functional. The essentials: as §1
For experiment [7], the species on record is Rattus norvegicus. Briefly: Effect of the treatment on day 16 with ophthalmic solution (3%)on development of nuclear cataract in severely galactosemic rats. The class given is functional. The essentials: as §1
The species entered for experiment [8] is Rattus norvegicus. The experiment in a line: Effect of the treatment on day 14 with ophthalmic solution (3%)on development of nuclear cataract in severely galactosemic rats. The class given is functional. In short, it runs like this:
as §1

For experiment [9], the species on record is Rattus norvegicus. The experiment in a line: Effect of the treatment on day 12 with ophthalmic solution (3%)on development of nuclear cataract in severely galactosemic rats. It is filed as functional. The essentials:
as §1

Experiment [10] is filed under the species Rattus norvegicus. Briefly: Effect of the treatment on day 21 with ophthalmic solution (3%) on development of nuclear cataract in severely galactosemic rats. It is filed as functional. In short, it runs like this:
as §1

For experiment [11], the species on record is Rattus norvegicus. Briefly: Effect of the treatment on day 20 with ophthalmic solution (3%)on development of nuclear cataract in severely galactosemic rats. It is filed as functional. The essentials: as §1
For experiment [12], the species on record is Rattus norvegicus. The experiment in a line: Effect of the treatment on day 11 with ophthalmic solution (3%)on development of nuclear cataract in severely galactosemic rats. It is filed as functional. The essentials: as §1
The species entered for experiment [13] is Rattus norvegicus. The experiment in a line: Effect of the treatment on day 12 with ophthalmic solution (1%)on development of nuclear cataract in severely galactosemic rats. The class given is functional. The essentials:
as §1

Experiment [14] is filed under the species Rattus norvegicus. Briefly: Effect of the treatment on day 14 with ophthalmic solution (1%)on development of nuclear cataract in severely galactosemic rats. It is filed as functional. The essentials:
as §1

Experiment [15] is filed under the species Rattus norvegicus. The experiment in a line: Effect of the treatment on day 13 with ophthalmic solution (1%)on development of nuclear cataract in severely galactosemic rats. It is filed as functional. In short, it runs like this: as §1
The species named for experiment [16] is Rattus norvegicus. Briefly: Effect of the treatment on day 11 with ophthalmic solution (1%)on development of nuclear cataract in severely galactosemic rats. The class given is functional. In short, it runs like this:
as §1

The species entered for experiment [17] is Rattus norvegicus. Briefly: Effect of the treatment on day 17 with ophthalmic solution (1%)on development of nuclear cataract in severely galactosemic rats. It is filed as functional. In short, it runs like this:
as §1

For experiment [18], the species on record is Rattus norvegicus. The experiment in a line: Effect of the treatment on day 20 with ophthalmic solution (1%)on development of nuclear cataract in severely galactosemic rats. It is filed as functional. The essentials:
as §1

The species named for experiment [19] is Rattus norvegicus. The experiment in a line: Effect of the treatment on day 15 with ophthalmic solution (1%)on development of nuclear cataract in severely galactosemic rats. The class given is functional. In short, it runs like this:
as §1

Experiment [20] is filed under the species Rattus norvegicus. The experiment in a line: Effect of the treatment on day 16 with ophthalmic solution (1%)on development of nuclear cataract in severely galactosemic rats. The class given is functional. The essentials: as §1
The species entered for experiment [21] is Rattus norvegicus. Briefly: Effect of the treatment on day 18 with ophthalmic solution (1%)on development of nuclear cataract in severely galactosemic rats. It is filed as functional. The essentials:
as §1

For experiment [22], the species on record is Rattus norvegicus. The experiment in a line: Effect of the treatment on day 21 with ophthalmic solution (1%) on development of nuclear cataract in severely galactosemic rats. The class given is functional. The essentials: as §1
The species entered for experiment [23] is Rattus norvegicus. The experiment in a line: Effect of the treatment on day 19 with ophthalmic solution (1%)on development of nuclear cataract in severely galactosemic rats. The class given is functional. In short, it runs like this:
as §1

Each structure is given as a SMILES string.

In general, IC50 refers to the concentration at which inhibition is half-maximal. In experiment [1], `O=C(O)Cn1nc2n(Cc3ccc(F)c(F)c3)c3ccccc3n2c(=O)c1=O` gave a concentration for half-maximal inhibition (IC50) of 4.42 µM.
On the same count and under the same terms, the figure for `O=C(O)CN/N=c1\n(Cc2ccc(Cl)cc2)c2ccccc2n1C(=O)C(=O)O` is 10 µM.
In experiment [1], `COc1ccc(Cn2/c(=N\NCC(=O)O)n(C(=O)C(=O)O)c3ccccc32)cc1` gave an IC50 of 44.5 µM.
With `O=C(O)CN/N=c1\n(Cc2ccc(Br)cc2F)c2ccccc2n1C(=O)C(=O)O`, in experiment [1], half-maximal inhibition (IC50) required 12.5 µM.
As to `Cn1/c(=N\NCC(=O)O)n(C(=O)C(=O)O)c2ccccc21`, in experiment [1], the half-maximal inhibitory concentration (IC50) was 109 µM.
For `O=C(O)CN/N=c1\n(Cc2ccccc2)c2ccccc2n1C(=O)C(=O)O`, in experiment [1], the 50% inhibitory concentration (IC50) stood at 4.5 µM.
Turning to `O=C(O)Cn1nc2n(Cc3ccc(F)cc3)c3ccccc3n2c(=O)c1=O`, inhibition in experiment [1] was half-maximal at 4.58 µM (IC50).
`CCCn1c2ccccc2n2c(=O)c(=O)n(CC(=O)O)nc12` showed an IC50 in experiment [1] of 37.2 µM.
As to `O=C(O)Cn1nc2n(Cc3ccc(Br)cc3F)c3ccccc3n2c(=O)c1=O`, the IC50 in experiment [1] is 4.47 µM.
In turn, `O=C(O)CN/N=c1\n(Cc2ccc(C(F)(F)F)cc2)c2ccccc2n1C(=O)C(=O)O` registered an IC50 in experiment [1] of 2.63 µM.
`Cc1ccc(Cn2c3ccccc3n3c(=O)c(=O)n(CC(=O)O)nc23)cc1` yielded a half-maximal inhibitory concentration (IC50) in experiment [1] of 13.3 µM.
The same measure, in the same setting: for `O=C(O)Cc1nnc2nc3ccccc3n2c1O` the value was 35.9 µM; for `O=C(O)Cn1nc2n(Cc3ccc(C(F)(F)F)cc3)c3ccccc3n2c(=O)c1=O`, 23.9 µM.
As for `CC(C)OC(=O)Cn1nc2n(Cc3ccccc3)c3ccccc3n2c(=O)c1=O`, the Nuclear cataract in the experiment listed under Rattus norvegicus [2] stood at 40%; in the experiment listed under Rattus norvegicus [3], 40%; in the experiment listed under Rattus norvegicus [4] it was 10%; in the experiment filed under Rattus norvegicus [5], 10%; in the experiment filed under Rattus norvegicus [6] it was 10%; in the experiment filed under Rattus norvegicus [7], 10%. Further, the Nuclear cataract is reported as 10% in the experiment listed under Rattus norvegicus [8]; 10% in the experiment filed under Rattus norvegicus [9]; 40% in the experiment filed under Rattus norvegicus [10]; 40% in the experiment filed under Rattus norvegicus [11]; 0% in the experiment filed under Rattus norvegicus [12].
In experiment [1], `Cn1c2ccccc2n2c(=O)c(CC(=O)O)nnc12` had an IC50 of 17 µM.
`O=C(O)Cn1nc2n(Cc3ccc(Cl)cc3)c3ccccc3n2c(=O)c1=O` gave a 50% inhibitory concentration (IC50) in experiment [1] of 4.15 µM.
Same read-out and setting: the figure for `O=C(O)CN/N=c1\n(Cc2ccc(F)c(F)c2)c2ccccc2n1C(=O)C(=O)O` is 9.72 µM; for `COc1ccc(Cn2c3ccccc3n3c(=O)c(=O)n(CC(=O)O)nc23)cc1` it is 42.6 µM.
On to `O=C(O)CN/N=c1\n(CC(=O)O)c2ccccc2n1C(=O)C(=O)O`, for which the IC50 in experiment [1] was 236 µM.
For the compound `O=C(O)Cn1nc2n(Cc3ccccc3)c3ccccc3n2c(=O)c1=O`, the Nuclear cataract in the experiment filed under Rattus norvegicus [2] is recorded as 40%; in the experiment listed under Rattus norvegicus [3] it was 40%; in the experiment filed under Rattus norvegicus [4], 10%; in the experiment listed under Rattus norvegicus [5], 10%; in the experiment filed under Rattus norvegicus [6] it was 0%; in the experiment filed under Rattus norvegicus [7], 10%. Further, the Nuclear cataract was determined as 10% in the experiment listed under Rattus norvegicus [8]; 0% in the experiment filed under Rattus norvegicus [9]; 50% in the experiment listed under Rattus norvegicus [10]; 50% in the experiment filed under Rattus norvegicus [11]; 0% in the experiment filed under Rattus norvegicus [12]. The same compound returned an IC50 in experiment [1] of 0.36 µM.
In experiment [1], `O=C(O)CN/N=c1\n(Cc2ccc(F)cc2)c2ccccc2n1C(=O)C(=O)O` yielded a half-inhibitory concentration (IC50) of 14.8 µM.
On the same count and under the same terms, the figure for `Cn1c2ccccc2n2c(=O)c(=O)n(CC(=O)O)nc12` is 24.8 µM; for `O=C(O)Cn1nc2n(CC(=O)O)c3ccccc3n2c(=O)c1=O` it is 13.5 µM.
The compound `O=C(O)Cc1nnc2n(Cc3ccccc3)c3ccccc3n2c1=O` displayed a concentration for half-maximal inhibition (IC50) in experiment [1] of 5.44 µM.
As to `Cc1ccc(Cn2/c(=N\NCC(=O)O)n(C(=O)C(=O)O)c3ccccc32)cc1`, the half-maximal inhibitory concentration (IC50) in [1] was found to be 45.9 µM.
`CCCn1/c(=N\NCC(=O)O)n(C(=O)C(=O)O)c2ccccc21` gave an IC50 in [1] of 46.5 µM.
On to `COc1ccc2c(C(=S)N(C)CC(=O)O)cccc2c1C(F)(F)F` [TOLRESTAT], for which the Nuclear cataract in the experiment filed under Rattus norvegicus [13] amounted to 0%; in the experiment filed under Rattus norvegicus [2] it was 0%; in the experiment listed under Rattus norvegicus [14], 23%; in the experiment filed under Rattus norvegicus [15], 0%; in the experiment filed under Rattus norvegicus [16], 0%; in the experiment listed under Rattus norvegicus [3], 0%. Moreover, the Nuclear cataract in the experiment filed under Rattus norvegicus [17] is listed as 32%; in the experiment listed under Rattus norvegicus [4], 0%; in the experiment listed under Rattus norvegicus [18], 47%; in the experiment filed under Rattus norvegicus [5], 0%; in the experiment listed under Rattus norvegicus [19], 32%; in the experiment listed under Rattus norvegicus [6], 0%. In addition, the Nuclear cataract is 32% in the experiment listed under Rattus norvegicus [20]; 0% in the experiment filed under Rattus norvegicus [7]; 0% in the experiment filed under Rattus norvegicus [8]; 0% in the experiment filed under Rattus norvegicus [9]; 0% in the experiment listed under Rattus norvegicus [10]; 43% in the experiment listed under Rattus norvegicus [21]. In addition, the Nuclear cataract turned out to be 0% in the experiment listed under Rattus norvegicus [11], 0% in the experiment listed under Rattus norvegicus [12], 47% in the experiment listed under Rattus norvegicus [22] and 43% in the experiment listed under Rattus norvegicus [23]. Further, the IC50 in experiment [1] was 0.05 µM.
